Screening results (PubChem BioAssay)
The list is not random: actives were taken first. Their share in the collection is about 2%.
PABP FP inh = PABP-poly(A) binding inhibition; PABP-poly(A) RNA binding, fluorescence polarization; inhibition, % at 35 µM; 290,000 tested, 1% active; AID 2014;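 further: calls also rest on retests at 20 µM and on dose response follow-up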
MLLE-PAM2 inh = inhibitors of microRNA-mediated deadenylation, human PABP1 MLLE binding; P11940; GST-MLLE / FITC-PAM2 fluorescence polarization; inhibition, % at 20 µM; 360,000 tested, 0.36% active; AID 588489; in the data active means inhibition above about 35%, passing the limit was not always enough;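 further: plate controls were DMSO wells with GST-MLLE for no effect and wells lacking GST-MLLE protein for full effect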
eIF4H FP inh = inhibitors of RNA binding by human eIF4H | Q15056 | eIF4H fluorescence polarization binding assay | inhibition, % at 35 µM | 290,000 tested, 0.94% active | AID 2012;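 further: calls also rest on retests at 20 µM and on dose response follow-up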
NS3 helicase inh = blocks Hepatitis C virus NS3 helicase unwinding. NS3 helicase DNA unwinding, Cy5 molecular beacon fluorescence. inhibition, % at 10.9 µM. 290,000 tested, 0.56% active. AID 1800;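 active means inhibition above the mean of all tested compounds plus 3 SD, set per campaign, cut at about 35% in these data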;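 further: 0% = DMSO wells and 100% = thioflavine S control wells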
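System: NS3 helicase fragment of HCV / Schedule: 1 h at 25 °C / Control set: DMSO alone as 0% and 110 µM thioflavine S as 100% / Reagent: Cy5/quencher beacon DNA duplex and ATP to start / Technique: Cy5 fluorescence / Replication: singlicate / Evaluation: % inhibition of end-to-start signal ratio versus controls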
DNA FID counter = counter-screen for HCV NS3 helicase inhibitors: DNA intercalator displacement; DNA fluorescent intercalator displacement, fluorescence; AID 1845; inhibition, % at 7.9 µM; 290,000 tested, 0.17% active; in the data active means inhibition above about 37%;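 further: 0% = vehicle and 100% = reference compound; higher means more ethidium bromide displaced from hairpin DNA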
HCV core dimer = HCV core protein dimerization inhibition. TR-FRET GST/Flag-core106 dimerization, 1536-well. inhibition, % at 5 µM. 300,000 tested, 0.33% active. AID 1899;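 active means inhibition above the mean of all tested compounds plus 3 SD, set per screening campaign, cut at about 45% in these data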
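System: GST/Flag-tagged HCV core106 proteins. Incubation: compound-protein-antibody incubation 4 h at 22.5 °C. Technique: HTRF with 340 nm excitation, 617/671 nm emission. Medium: KF-containing HEPES buffer, pH 7.45, DTT, CHAPS, BSA. Read-out: inhibition (%) from 671 over 617 nm ratio. Also added: Eu(K)-anti-GST 90 ng/mL plus XL665-anti-Flag 1 µg/mL.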
An asterisk follows results filed as active; u = inconclusive; x = no result given; + = active, no number. Unless noted, how the calls were made is not given here.

SMILES | PABP FP inh | MLLE-PAM2 inh | eIF4H FP inh | NS3 helicase inh | DNA FID counter | HCV core dimer
Cc1ccc(C(=O)NC(=S)N(C)C2CCCCC2)cc1 | 10.5 | 27.0 | 3.3 | -6.5 | -22.8 | -10.3
CC(/C=N\NC(=O)CN1CCN(Cc2ccccc2)CC1)=C\c1ccco1 | + | 11.5 | u | 7.7 | -1.3 | -4.3
C#CCN(C[C@H]1[C@H](OC(=O)NCc2ccccc2F)[C@H](OC(=O)NCc2ccccc2F)C[C@@H](C(=O)OC)[C@H]1C(=O)OC)S(=O)(=O)c1ccc(C)cc1 | x | 0.9 | x | x | x | x
Cc1ccc2c(C)c(C(=O)N3CCN(c4ncccn4)CC3)oc2c1C | 1.6 | 11.2 | -3.4 | -4.2 | -28.1 | x
CCCS(=O)(=O)NC(=O)C1(C)CCN(C(=O)Cc2cccc3ccccc23)C1 (stereo unspecified) | x | -1.2 | x | x | x | x
COC(=O)c1cc(NC(=O)c2ccccc2)c(=O)oc1C/C=N\OCc1ccc(Cl)cc1Cl | 87.1* | -34.6 | 72.1* | 9.5 | -7.7 | 27.7
O=C(Nc1ncnc2c1ncn2[C@@H]1O[C@H](/C=C/C(=O)N2CCN(c3ccc(F)cc3)CC2)[C@@H](O)[C@H]1O)c1ccccc1 | x | -7.5 | x | x | x | x
CC(C)CN1C=C2C(=O)C(C)(OC(=O)C3CCCC3)C(=O)C=C2C=C1c1ccsc1 (stereo unspecified) | 38.3* | 3.5 | 55.3 | x | x | 24.9
CC(=O)Nc1ccc(S(=O)(=O)/N=C2/NC(=O)/C(=C\c3ccco3)S2)cc1 | 73.9* | -1.4 | 88.3* | 16.1 | -17.1 | -2.9
CN(CC(=O)Nc1ccc(Cl)cc1F)C1=NS(=O)(=O)c2ccccc21 | x | -52.8 | x | x | x | x
CCc1nc2ccc(C(=O)NCCN3CCNC3=O)cn2c1N(CC)CCOC | x | 9.4 | x | x | x | x
COc1ccc(C2=CC3=CC(=O)C(C)(O)C(=O)C3=CO2)cc1 (stereo unspecified) | x | x | x | x | x | 18.8
CN1C(=O)/C(=C2/C=CC=CN2C)OC1=S | -3.1 | 40.4* | -7.8 | 3.2 | 8.2 | -4.3
O=C(CC1CC1)Nc1ccc2c(c1)[C@@H]1C[C@H](CC(=O)NC3CCCC3)O[C@@H](CO)[C@@H]1O2 | x | 10.9 | x | x | x | x
CCc1c(O)nc(SCC(=O)N2CCc3cc(OC)c(OC)cc3[C@@H]2C)[nH]c1=O | -5.2 | 42.8* | -0.4 | 5.4 | -21.9 | 1.1
O=C(CNc1cc(S(=O)(=O)N2CCOCC2)ccc1N1CCCC1)Nc1ccc(Cl)cc1 | x | 4.1 | x | x | x | x
Cc1cc(NC(=O)CSc2nccn2-c2cccc(Cl)c2)no1 | -5.5 | 69.1* | -4.7 | 3.4 | -16.3 | 2.4
C[C@H]1CN([C@@H](C)CO)C(=O)CCCn2nncc2CO[C@H]1CN(C)S(=O)(=O)c1ccc(Oc2ccccc2)nc1 | x | 10.7 | x | x | x | x
Cc1c(C(=O)O)sc2nc(SCC(=O)Nc3ccc(S(=O)(=O)NCCCC(=O)O)cc3)[nH]c(=O)c12 | 82.3 | -0.8 | 1.1* | -20.8 | -4.0 | -6.4
CC1CCCN(c2nc3ccccc3nc2C(C#N)S(=O)(=O)c2ccccc2)C1 (stereo unspecified) | u | 61.2 | u | 14.6 | -5.9 | 23.5
CC(=O)N1C(=O)/C(=C2\SC(=S)N(c3c(C)n(C)n(-c4ccccc4)c3=O)C2=O)c2ccccc21 | 10.4 | 47.4* | -3.1 | 0.9 | 1.0 | -1.6
COc1ccc([C@@H]2C[C@H]3[C@@H](CN2S(=O)(=O)c2ccccc2)C(=O)C[C@@H](c2ccc(C)cc2)N3S(=O)(=O)c2ccc(C)cc2)cc1 | x | -2.7 | x | x | x | x
O=C(NC(=S)NC1CCSC1=O)c1ccccc1Cl (stereo unspecified) | 0.7 | 18.9 | -10.5 | 9.1 | -11.7 | -1.4
CC(C)Cc1ccc(S(=O)(=O)NCC2CCCO2)cc1 (stereo unspecified) | -7.4 | -16.0 | -6.6 | 2.3 | -23.3 | 2.6
Cc1ccc(Nc2c([N+](=O)[O-])ccc3c2=NC2(CCCCC2)N=3)cc1 | -12.6 | 39.4* | -4.3 | 3.6 | 11.1 | -19.7
SMILES | PABP FP inh | MLLE-PAM2 inh | eIF4H FP inh | NS3 helicase inh | DNA FID counter | HCV core dimer
CCN(CC(=O)NCc1ccc(Cl)cc1)C(=O)/C=C/c1ccccc1 | 5.8 | -5.2 | 2.6 | -11.5 | -23.8 | 11.2
CN(C[C@H](Cc1ccccc1)N(CCN(CCc1ccccc1)N=O)N=O)N=O | 57.1* | -9.0 | -8.0 | 14.0 | -26.2 | 3.5
CN(C)Cc1ncccc1Oc1nc2cc(-c3cccc(Cl)c3)sc2c(=O)n1C | x | -12.7 | x | x | x | x
N#Cc1ccsc1NC(=O)CSc1ncnc2ccccc12 | 47.1 | -11.4 | 44.6 | 17.6 | -15.8 | 80.0*
O=C(COc1ccc(/C=N/NC(=O)c2ccccc2O)cc1)Nc1ccccc1 | + | 9.4 | 61.2 | 11.3 | -7.9 | 4.2
CN(Cc1ccccc1)C(=O)c1ccc2sc([C@H]3C[C@H](O)[C@@H](CO)O3)nc2c1 | x | -8.6 | x | x | x | x
COc1cccc(C2C(C#N)=C(N)OC(C(C)(C)C)=C2C#N)c1 (stereo unspecified) | 14.9 | -0.7 | -0.6 | -1.8 | -2.9 | 1.4
COc1ccc(C(=O)Nc2nnc(CC(=O)N/N=C/c3ccc(O)cc3O)s2)cc1 | 8.4 | -43.7 | 75.8* | -6.0 | -8.4 | -26.6
Cc1ccccc1NC(=O)c1c(C)[nH]c(=S)c(C#N)c1-c1ccco1 | -0.5 | 17.8 | u | 49.1* | 21.6 | 16.2
COCCN1C[C@@H](CO)O[C@@H](n2cnc3c(NCc4ccncc4)ncnc32)C1 | x | -5.9 | x | x | x | x
O=C(O)c1ccccc1C(=O)Nc1cccc([N+](=O)[O-])c1 | -1.3 | -8.3 | -7.3 | 5.8 | 3.5 | -1.2
O=C(CCS(=O)(=O)c1ccc(Br)cc1)N1CCCCCC1 | 26.7 | -2.6 | 94.5* | 4.4 | -10.1 | -282.2
O=C(O)c1oc2ccc(Br)cc2c1-n1cccc1 | 19.5* | 3.5 | 81.1* | 32.3 | -8.3 | 1.4
COc1cc(CC(=O)N2CCN(C(=O)C3CCCO3)CC2)cc(OC)c1OC (stereo unspecified) | x | 5.7 | x | x | x | x
NCCCC[C@@H](C(=O)NCCCCCCCCCCC(=O)N1CCNCC1)n1cc(CCCC(=O)O)nn1 | x | 1.4 | x | x | x | 4.9
CSc1ncccc1C(=O)OCC(=O)Nc1ccc(N2CCOCC2)cc1 | x | 2.1 | x | x | x | x
COc1ccc2oc(=O)c(/C(C)=N/Nc3nc(-c4cc(C)ccc4C)cs3)cc2c1 | 1.3 | -17.9 | 2.9 | 6.9 | 1.4 | 55.6*
O=C(Nc1ccc(S(=O)(=O)Nc2nccs2)cc1)c1nn(-c2ccc(F)cc2)ccc1=O | 47.5* | 6.4 | 79.9* | 8.9 | -19.3 | 31.9
C#CCOCCOCCOCCNc1nc(N2CCN(C(=O)[C@H](Cc3cc4ccccc4[nH]3)n3cc([C@@H](N)C(C)CC)nn3)CC2)nc(N2CCN(C(=O)[C@H](Cc3cc4ccccc4[nH]3)n3cc([C@@H](N)Cc4ccc(O)cc4)nn3)CC2)n1 (stereo partly specified) | -40.0 | x | 4.8 | -43.3 | 41.1* | -44.1
CCOc1cc(/C=C2\C(=O)N(c3cccc(C(=O)O)c3)N=C2C(F)(F)F)ccc1OCC(=O)Nc1ccccc1OC | 8.2 | x | 8.6 | 4.4 | 43.3* | 30.8
Cc1ccc(S(=O)(=O)N2CCOCC2)cc1C(=O)O | 11.8 | -9.3 | -2.1 | 3.6 | 1.0 | -3.0
O=C(Nc1ccc(Cl)c([N+](=O)[O-])c1)c1cnccn1 | -5.5 | 1.4 | 85.1 | -1.2 | -4.6 | 55.2*
O=S(=O)(NC(=S)c1ccccc1)c1ccc(Cl)cc1 | 6.3 | 23.5 | -4.1 | 6.2 | -7.7 | 6.1
O=C1CC(NC(=O)C(F)(F)F)=NN1c1ccccc1 | 60.4* | 3.7 | + | -9.8 | -3.8 | -9.6
Cn1c(SCc2ccc([N+](=O)[O-])cc2)nc2c(c1=O)SCC2 | 105.4* | 17.8 | + | 10.2 | -7.8 | 5.8
